Screens as filed in PubChem BioAssay.
This is a sample that favours compounds with a hit; in the whole collection about 4.8% have one here.
XBP1 UPR activ: activators of adaptive arm of unfolded protein response (XBP1); hit rate 0.33% among 330,000; AID 463104; activation, % at 20 µM; CHO-XBP1 luciferase reporter, IRE1-XBP1 UPR activation, luminescence; percent of tunicamycin response, DMSO as zero;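 active = versus positive control, 20 µM dose yields 30% or more activation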
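Signal: luciferase luminescence; Assay system: CHO-XBP1 luciferase reporter cells; Amount: one thousand reporter cells per well; Dosing: 20 µM single concentration, DMSO 1%; Benchmarks: high control tunicamycin 10 µg/mL final, low control DMSO vehicle only; Schedule: 6 h compound exposure at 37 °C, 5% CO2; Evaluation: percent activation relative to tunicamycin reference.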
CSC inhib: cancer stem cell inhibition; cancer stem cell-like cells viability, luminescence; AID 2717; inhibition, % at 7.5 µM; hit rate 1.1% among 300,000; in the data active = inhibition above about 75%; inconclusive = no clear call, values can overlap the other calls; tested in HMLE shEcad cells
SKKanGAS inh: SKKanGAS growth inhibition | S. pyogenes SKKanGAS, kanamycin growth, BacTiter-Glo, 6 h | hit rate 1.3% among 300,000 | inhibition, % at 7.5 µM;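 active = mean replicate score, as percent of positive control median, at least 50; inconclusive = mean below 50 but one replicate at or above 50; inactive = mean and every replicate below 50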;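 note: strain carries kanamycin resistance gene driven by streptokinase promoter and grows in 40 µg/ml kanamycin; loss of luminescence reflects streptokinase promoter inhibition or plain growth inhibition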
Beta apoptosis: beta cell apoptosis inhibition; protection from apoptosis, % (no concentration beside the values); hit rate 0.8% among 300,000; INS-1E cytokine-induced death, ATP luminescence, 48 h; percent of positive-control rescue, neutral wells zero;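 active = Every replicate reaches about 75%, or at least half do and their mean reaches it too, limit read from the data; inconclusive = At least half of replicates reach the limit but their mean does not; inactive = Under half of replicates reach the limit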;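 note: higher means more ATP so stronger rescue from cytokine killing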
CHOP UPR activ: apoptotic UPR (CHOP) activation. activation, % at 10 µM. hit rate 0.34% among 330,000. CHO-CHOP luciferase reporter, luminescence; percent of tunicamycin response over DMSO baseline. AID 449763;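 active = at 10 µM dose, activation of 40% or more, normalized to positive control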
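Test system: CHO CHOP reporter cells. Input: 500 CHO-CHOP cells per well. Medium: F12 with 10% FBS. Technique: luciferase luminescence. Measure: percent activation relative to tunicamycin control. Dosing: 10 µM compound, 0.5% DMSO. Timing: 16-18 h cell attachment, then 6 h compound exposure, 37 °C.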
Mdm2 MdmX PPI: human Mdm2/MdmX binding inhibition | O15151+Q00987 | SaOS-2 split-luciferase Mdm2/MdmX complementation, luminescence | inhibition, % at 8 µM | hit rate 3% among 330,000 | AID 485346;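 active = inhibition of at least 50% at 8 µM in the primary screen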
XBP1 UPR conf: adaptive UPR (XBP1) activation, confirmed; shares compounds with XBP1 UPR activ; CHO-XBP1 IRE1-XBP1 luciferase reporter, luminescence; activation, % at 20 µM; hit rate 63% among 1,000;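 active = reporter signal at least 30% of the positive control's activation in two or more of four replicate wells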
Mdm2 MdmX conf: human Mdm2/MdmX binding inhibition, confirmed. shares compounds with Mdm2 MdmX PPI. luminescent assay. inhibition, % at 8 µM. hit rate 55% among 10,000; in the data active = inhibition above about 40%
FLuc counter: counter-screen for Mdm2/MdmX inhibitors: full-length luciferase | shares compounds with Mdm2 MdmX PPI | SaOS-2 full-length luciferase counterscreen, luminescence | inhibition, % at 8 µM | hit rate 77% among 6,200 | AID 504607;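 active = mean inhibition at 8 µM reaching about 37%, which flags the compound as non-specific, limit read from the data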;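 note: p53-null SaOS-2 cells with luciferase driven by a doxycycline-inducible promoter; compound on cells about two nights before reading with doxycycline added after day one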
Hits are given with their value; i = inactive; ? = inconclusive; nt = not tested or not shown; ! = not confirmed by another sample.

SMILES | XBP1 UPR activ | CSC inhib | SKKanGAS inh | Beta apoptosis | CHOP UPR activ | Mdm2 MdmX PPI | XBP1 UPR conf | Mdm2 MdmX conf | FLuc counter
Cc1oc2ccc(OCc3ccc(Br)cc3)cc2c1C(=O)O | i | i | i | i | i | i | nt | nt | nt
CC(C)c1ccc(/C=C/C(=O)Nc2nc3ccc([N+](=O)[O-])cc3s2)cc1 | 50 | i | i | i | i | 56 | 32 | i | nt
CCCCCCCCCCOC(=O)Cn1c(COc2ccc(OC)cc2)[n+](C)c2ccccc21 | 66 | 103! | i | 114 | i | 85 | 44 | 76 | i
COc1ccc(Nc2ncnc3ccccc23)c(OC)c1 | i | i | i | i | i | i | nt | nt | nt
CC1(C)Cc2c(c(N3CCOCC3)nc3snc(Br)c23)CO1 | i | i | i | i | i | i | nt | nt | nt
CCCCOc1ccc(C(=O)NCC(=O)NC2CCCCC2)cc1 | i | nt | nt | i | i | i | nt | nt | nt
COc1ccc(-c2nn(-c3ccccc3)cc2C(=O)N/N=C/c2ccc([N+](=O)[O-])o2)cc1 | 38 | i | i | i | i | 58 | i | 53 | 52
CCCCCCCCCCOC(=O)Cn1c(COc2cccc(C)c2)[n+](C)c2ccccc21 | 34 | 169 | 101 | 99 | i | 86 | i | 71 | i
Cc1c(O)ccc(/C=N/Nc2nc(-c3cccnc3)nc3ccccc23)c1O | 36 | i | i | i | i | 66 | i | 59 | 70
CCOC(=O)C1=C(COC(=O)COc2ccc(C#N)cc2)NC(=O)NC1C (stereo not drawn) | i | i | i | nt | i | i | nt | nt | nt
CC(=O)c1cccc(NC(=S)N2CCN(CCN3C(=O)c4cccc5cccc(c45)C3=O)CC2)c1 | 159 | i | i | i | i | 65 | i | i | nt
CCOC(=O)C1=NNC(C(=O)c2ccccc2)C1c1ccc(Cl)cc1 (stereo not drawn) | i | i | i | i | i | i | nt | nt | nt
CCCCCCCCCCOC(=O)Cn1c(COc2ccccc2C)[n+](C)c2ccccc21 | 60 | 106 | 83 | 110 | i | 89 | 72 | 69 | i
Cc1ccc(Nc2nc(NCCO)c3ccccc3n2)cc1C | 39 | nt | i | nt | i | 55 | 39 | i | nt
O=C(Nc1ccc(Cl)c([N+](=O)[O-])c1)c1ccc(NCCCN2CCOCC2)c([N+](=O)[O-])c1 | 42 | nt | i | i | i | 97 | i | i | nt
Nc1nonc1-n1nnc(C(=O)N/N=C/c2ccc(Cl)cc2Cl)c1CN1CCCCC1 | i | nt | i | i | i | i | nt | nt | nt
O=C(/C=C/c1ccc(Cl)cc1)NC(=S)Nc1ccc(N2CCOCC2)c(Cl)c1 | 124 | i | i | i | i | 86 | 126 | 44 | 91
CCOc1cc2c3c(c1)C(C)=CC(C)(C)N3C(=O)C2=O | 41 | i | i | i | i | 68 | 32 | i | 85
Cc1ccc(-c2cc(C(F)F)nc3sc4c(=O)[nH]cnc4c23)cc1 | 44 | i | nt | i | i | 71 | i | i | nt
CCCCCCCCCCOC(=O)Cn1c(COc2ccccc2)[n+](C)c2ccccc21 | 72 | 103 | 81 | 129 | i | 69 | i | 72 | i
CCCCCCCCCCOC(=O)Cn1c(COc2ccc(Cl)cc2)[n+](C)c2ccccc21 | 36 | 109 | 108 | 122 | i | 78 | 36 | 74 | 59
COc1cc(OC)cc(C(=O)Nc2ccc3nc4n(c(=O)c3c2)CCCCC4)c1 | 32 | i | i | i | i | i | 36 | nt | nt
CC(C)N=C(NS(=O)(=O)c1ccccc1)C(Cl)(Cl)Cl | 45 | i | i | i | i | 83 | 75 | 60 | 74
COc1ccc(OC)c2sc(N(CCN(C)C)C(=O)c3ccc4ccccc4c3)nc12 | i | i | i | i | i | i | nt | nt | nt
O=C(NC(=S)Nc1cc(-c2nc3ccccc3[nH]2)ccc1Cl)c1ccc2c(c1)OCO2 | 96 | 94 | i | 89 | i | 101 | 164 | 71 | 70
SMILES | XBP1 UPR activ | CSC inhib | SKKanGAS inh | Beta apoptosis | CHOP UPR activ | Mdm2 MdmX PPI | XBP1 UPR conf | Mdm2 MdmX conf | FLuc counter
COc1ccccc1NC(=O)CC(c1ccc(OC(C)C)cc1)c1ccccc1OC (stereo not drawn) | i | i | i | i | i | i | nt | nt | nt
COC1Cc2ccccc2N(C(N)=O)c2ccccc21 (stereo not drawn) | i | i | i | i | i | i | nt | nt | nt
COC(=O)c1cc(NC(=O)c2cccs2)ccc1N1CCOCC1 | i | i | i | i | i | i | nt | nt | nt
Cc1ccc(-n2c(SCC(=O)N3CCOCC3)nnc2-c2ccncc2)cc1C | i | i | i | i | i | i | nt | nt | nt
CN1CCN(CCCNC(=O)c2ccc(/C=C3/Sc4ccccc4N(Cc4cccc(Cl)c4)C3=O)cc2)CC1 | nt | nt | i | nt | nt | nt | nt | nt | nt
Cc1ccc2nc(SCC(=O)Nc3cc(C(F)(F)F)ccc3N3CCOCC3)[nH]c2c1 | 35 | i | i | i | i | 84 | 40 | 65 | 91
C[C@H](NC(=O)c1[nH]cnc1C(=O)Nc1ccccc1)c1ccccc1 | i | i | nt | i | i | i | nt | nt | nt
Cc1cc2cc(CN(Cc3ccc4c(c3)OCO4)C(=O)c3ccco3)c(=O)[nH]c2cc1C | i | i | i | i | i | i | nt | nt | nt
COc1ccc(/C=C/C(=O)NC(=S)NN2CCCCC2c2cccnc2)cc1OC (stereo not drawn) | i | i | i | i | i | i | nt | nt | nt
CCOc1ccc(C(=O)Nc2cc(-c3nc4ccccc4[nH]3)ccc2Cl)cc1[N+](=O)[O-] | 35 | ? | i | i | i | 93 | 535 | i | nt
O=C(N[C@@H]1C/C=C\C[C@H](CC(=O)N(CCO)Cc2ccccc2)C(=O)N[C@@H](Cc2ccccc2)COC1=O)OCC1c2ccccc2-c2ccccc21 | 50 | i | nt | i | i | 93 | i | 43 | 59
CCN(CC)c1ccc(S(=O)(=O)N2CCOCC2)cc1NC(=O)CN1CCN(Cc2ccccc2)CC1 | i | i | i | i | i | i | nt | nt | nt
CC(C)c1ccc(C2C3=C(COC3=O)Nc3cc4c(cc32)OCO4)cc1 (stereo not drawn) | 43 | i | i | i | i | 76 | 93 | 62 | 94
COc1cc(OC)cc(C(=O)NC(C(=O)N2CCc3ccccc3C2)C(C)C)c1 (stereo not drawn) | i | i | i | nt | i | i | nt | nt | nt
O=C1CCC(C(=O)N2CCCC(Nc3ccc(F)cc3)C2)=NN1 (stereo not drawn) | i | i | i | nt | i | i | nt | nt | nt
O=C(Nc1nc2ccc(Cl)cc2s1)c1ccc(N2CCCCC2)c([N+](=O)[O-])c1 | 33 | i | i | i | i | 61 | 83 | 42 | 54
